Results taken from ChEMBL document CHEMBL4118249, “Discovery and Identification of Small Molecules as Methuosis Inducers with in Vivo Antitumor Activities” (J Med Chem, 2018).

Tests used:
Assay type in all cases: organism-based
Settings in all cases: in vivo, 288 h
Mus musculus [1] = assay: Toxicity in ICR mouse assessed as effect on ALT level in serum at 20 mg/kg, iv administered once daily for 12 days
Outline: (§1)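 Healthy ICR mice dosed at 20 mg/kg for 12 days; normal tissues examined for vacuoles, body weight and blood chemistry assessed.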

Mus musculus [2] = assay: Toxicity in ICR mouse assessed as effect on AST level in serum at 20 mg/kg, iv administered once daily for 12 days; outline: as §1
Mus musculus [3] = assay: Toxicity in ICR mouse assessed as body weight loss at 20 mg/kg, iv administered once daily for 12 days; outline: as §1
Mus musculus [4] = assay: Induction of vacuolization in ICR mouse at 20 mg/kg, iv administered once daily for 12 days measured post last dose by H and E staining based light microscopic method; outline: as §1

Measured: Activity

Cc1ccc(NC(=O)c2cccc(C(F)(F)F)c2)cc1Nc1cc(-c2cccnc2)nc2[nH]ccc12.Cl
Non-Toxic: all assays above
